MBD2 inh = inhibitors of MBD2 binding to methylated DNA, primary screen, biochemical, TR-FRET, DNA-binding domain, human; Methyl-CpG-binding domain protein 2 (Homo sapiens), Q9UBB5; MBD2 binding to methylated oligonucleotide; inhibition, % at 4.4 µM; 0.31% of 370,000 active; AID 686964, 2013; in the data active means inhibition above about 13%
Target sequence (Q9UBB5 whole entry, looked up, the tested form may be a part): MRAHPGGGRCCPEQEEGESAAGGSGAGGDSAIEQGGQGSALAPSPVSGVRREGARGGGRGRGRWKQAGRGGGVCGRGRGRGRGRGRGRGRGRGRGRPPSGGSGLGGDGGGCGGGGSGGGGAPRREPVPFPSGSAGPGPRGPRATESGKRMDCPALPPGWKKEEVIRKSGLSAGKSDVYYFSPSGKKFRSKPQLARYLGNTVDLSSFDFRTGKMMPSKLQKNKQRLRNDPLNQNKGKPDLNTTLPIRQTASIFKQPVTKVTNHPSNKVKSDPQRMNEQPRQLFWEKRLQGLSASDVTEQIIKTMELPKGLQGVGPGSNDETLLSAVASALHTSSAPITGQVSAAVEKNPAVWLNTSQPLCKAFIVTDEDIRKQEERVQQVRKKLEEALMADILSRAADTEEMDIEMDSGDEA
UHRF1 binding = UHRF1 methylated DNA binding inhibitors, primary screen, counter-screen for MBD2 inhibitor project, biochemical, TR-FRET, human UHRF1, single concentration; E3 ubiquitin-protein ligase UHRF1 (Homo sapiens), Q96T88; UHRF1 binding to methylated oligo; inhibition, % at 4.4 µM; 0.75% of 370,000 active; AID 687016, 2013;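 further: UHRF1 SRA domain binding a hemimethylated CpG hairpin DNA probe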
LEDGF integ inh = blockers of LEDGF/p75-dependent integrase strand transfer – biochemical, TR-FRET, high throughput, primary screen; inhibition, % at 3.7 µM; AID 743269, 2014; HIV-1 integrase (with human LEDGF/p75); 0.64% of 370,000 active; TR-FRET IN-LEDGF/p75 DNA integration, Eu/Cy5;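 active means inhibition above the screen-wide mean plus 3 SD, cut at about 13% in these data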;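 further: signal is the Cy5 over europium emission ratio at 671 and 618 nm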
TDP2 absorb = human TDP2 enzyme inhibitors, primary screen, biochemical, epi absorbance, recombinant enzyme | inhibition, % at 12.8 µM | Tyrosyl-DNA phosphodiesterase 2 (Homo sapiens), O95551 | 0.34% of 370,000 active | T5PNP hydrolysis, p-nitrophenol absorbance 415 nm;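 active means inhibition above the mean of all tested compounds plus 3 SD, set per campaign, cut at about 25% in these data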
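Assay system: Recombinant human TDP2 | Quantity: 120 nM TDP2 per well | Incubation: 2 h at 37 °C | Signal: Epi absorbance | Evaluation: Percent inhibition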
NSD2 inh = NSD2 histone methyltransferase inhibitors, primary screen, biochemical, AlphaScreen, single concentration, set 2; Histone-lysine N-methyltransferase NSD2 (Homo sapiens), O96028; 0.54% of 310,000 active; NSD2 peptide methylation, 120 min; inhibition, % at 12.5 µM; in the data active means inhibition above about 50%
Casp6 inh = human caspase-6 inhibitors, primary screen, biochemical, VEID-R110 fluorescence, single point, set 2; AID 686996, 2013; 0.53% of 350,000 active; inhibition, % at 12.5 µM; P55212; purified caspase-6, Z-VEID-R110 cleavage fluorescence;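 active means mean inhibition across replicates at least about 35%, with every replicate also reaching that limit, limit read from the data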
UHRF1 DNA bind = UHRF1 methylated DNA binding inhibitors, counter-screen for MBD2 inhibitor project, biochemical, TR-FRET, human UHRF1; inhibition, % at 4.4 µM; UHRF1 binding to methylated oligonucleotide; shares compounds with MBD2 inh; 25% of 1,000 active;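 further: UHRF1 SRA domain binding a labeled hemimethylated CpG hairpin DNA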
MBD2 DBD conf = inhibitors of MBD2 binding to methylated DNA, confirmation, biochemical, TR-FRET, DNA-binding domain, human; AID 720531, 2013; inhibition, % at 4.4 µM; shares compounds with MBD2 inh; 26% of 1,000 active; TR-FRET MBD2-DBD binding to methylated oligonucleotide; in the data active means inhibition above about 14%
Numbers stand for hits; n = inactive; x = no result given. Shown are actives, neighbours in structure and some others; about 1.8% of the full set was active somewhere. Unless noted, no stated cut-off is given here; in the data, active means inhibition above about 21%; inactive means the rest.

SMILES | MBD2 inh | UHRF1 binding | LEDGF integ inh | TDP2 absorb | NSD2 inh | Casp6 inh | UHRF1 DNA bind | MBD2 DBD conf
O=C(Cc1ccccn1)N1[C@H](CO)[C@H]2c3ccccc3NC[C@H]21 | x | x | x | x | x | n | x | x
O=C(NCCc1ccccc1)[C@H]1[C@H](CO)[C@H]2Cn3c(cccc3=O)[C@@H]1N2C(=O)C1CCC1 | x | x | x | x | x | n | x | x
Cn1nccc1-c1ccc(C(=O)Nc2cccc(NS(C)(=O)=O)c2)c2occc12 | n | n | n | n | n | n | x | x
CO[C@H]1CN(C)C(=O)c2ccc(NC(=O)NC(C)C)cc2OC[C@@H](C)N(C(=O)CC2CC2)C[C@@H]1C | x | x | x | x | x | n | x | x
COCC1CCCCN1C(=O)CCCn1nnnc1CN1CCC(C)CC1 (centres undefined) | n | n | n | n | n | n | x | x
CCCCOc1ccc(C(=O)Nc2ccc(N3CCN(C(=O)C(C)C)CC3)cc2)cc1 | 33 | n | n | n | n | x | n | n
Cc1ccc(C(=O)NCc2ccc3c(c2)OCO3)c(Cl)c1 | 15 | 22 | n | n | n | n | n | n
C[C@@H]1CN([C@@H](C)CO)S(=O)(=O)c2ccc(C3=CCCCC3)cc2O[C@@H]1CN(C)Cc1cccnc1 | x | x | x | x | x | n | x | x
O=C(CN1CCOCC1)NCCC12CC3CC(CC(C3)C1)C2 | 14 | n | n | n | n | x | n | n
COc1cccc(-c2oc3c(c2-c2ccc(Br)nc2)C(O)CCC3)c1 (centres undefined) | 13 | n | n | n | x | n | 22 | 28
C[C@@H]1CN([C@H](C)CO)C(=O)c2cc(NC(=O)NC3CCCCC3)ccc2O[C@@H](C)CCCCO[C@@H]1CN(C)C(=O)c1ccccc1 | x | x | x | x | x | n | x | x
C[C@@H]1CN([C@@H](C)CO)S(=O)(=O)c2ccc(C#CC3CC3)cc2O[C@@H]1CN(C)Cc1ccncc1 | x | x | x | x | x | n | x | x
COc1cc2nc(N3CCNCC3)nc(N)c2cc1OC | 14 | n | n | n | n | x | 32 | 27
CC(OC(=O)c1n[nH]c2ccccc12)C(=O)NC1CCCCC1C (centres undefined) | n | n | n | n | n | n | x | x
COc1ccc(N2CCN(C(=O)c3ccc4c(c3)CC(c3ccccc3)OC4=O)CC2)cc1 (centres undefined) | 14 | 21 | n | n | n | n | n | n
Cc1ccc(NC(=O)CN(C)CC(=O)Nc2c(C)cccc2C)c(Br)c1 | 38 | n | n | n | n | x | n | n
CC(C)NC(=O)Nc1ccc2c(c1)C(=O)N([C@H](C)CO)C[C@@H](C)[C@H](CN(C)CC1CCCCC1)OCCCC[C@H](C)O2 | x | x | x | x | x | n | x | x
COC(=O)c1ccc(Oc2ccc3nnc(C)n3n2)cc1 | 13 | n | n | n | n | x | n | n
Nc1ncc(C(=O)O)c(-c2ccccc2)n1 | 37 | n | n | n | n | n | n | n
CC1(C(=O)Nc2ccc3c(c2)OCO3)CCN1C(=O)CCC1CCCC1 (centres undefined) | 20 | n | n | n | n | n | n | n
c1ccc(SC23CC4CC(CC(C4)C2)C3)nc1 | 13 | n | n | n | n | n | n | n
Cc1noc(C)c1S(=O)(=O)Nc1ccc2c(c1)C(=O)N([C@@H](C)CO)C[C@H](C)[C@H](CN(C)S(=O)(=O)c1ccccc1)OCCCC[C@H](C)O2 | x | x | x | x | x | n | x | x
O=C(c1ccc(S(=O)(=O)N2CCC(c3nc4ccccc4[nH]3)CC2)cc1)N1CCOCC1 | 14 | 22 | n | n | x | x | n | n
COc1ccc(S(=O)(=O)NC[C@@H]2CC[C@H]3[C@H](CN3Cc3cc(F)ccc3F)O2)cc1 | x | x | x | x | x | n | x | x
C[C@H]1CN([C@@H](C)CO)C(=O)Cc2cc(NC(=O)Nc3ccc4c(c3)OCO4)ccc2O[C@@H]1CN(C)S(=O)(=O)c1ccccc1 | x | x | x | x | x | n | x | x
SMILES | MBD2 inh | UHRF1 binding | LEDGF integ inh | TDP2 absorb | NSD2 inh | Casp6 inh | UHRF1 DNA bind | MBD2 DBD conf
COc1ccc(NC(=O)C[C@@H]2C(=O)N(c3ccc(OC)cc3)CC2(C)C)cc1 | 40 | n | n | n | x | n | n | n
CCOC(=O)C1CCN(C(=O)CCC(=O)NNc2nc3ccccc3c3nc(C)nn23)CC1 | n | n | n | n | n | n | x | x
CCOC(=O)[C@H]1[C@H]2COc3ccccc3[C@@H]2N2C(=O)c3ccccc3NC(=O)[C@@]12C | 18 | n | n | n | x | n | n | n
O=c1oc2ccccc2c(NCc2ccccc2)c1[N+](=O)[O-] | n | n | n | n | n | n | x | x
CN(C)C(=O)C[C@@H]1C[C@H]2c3cc(NC(=O)NC4CCCCC4)ccc3O[C@H]2[C@@H](CO)O1 | x | x | x | x | x | n | x | x
COCC(=O)N1[C@@H](CO)[C@@H](c2ccccc2)C12CN(Cc1ccccc1)C2 | x | x | x | x | x | n | x | x
C=C(C)C(=O)Nc1cccc(C2=NOC3(C2)C[C@@H](C(N)=O)N(C(=O)CCCCC)C3)c1 (some centres undefined) | 44 | 90 | 41 | n | x | 59 | 100 | 82
CN(Cc1cn(Cc2cccc(Cl)c2)nn1)C1CN(Cc2cn(Cc3cccc(Cl)c3)nn2)S(=O)(=O)C1 (centres undefined) | 14 | n | n | n | x | n | n | n
CC(=O)N(c1ccccc1)c1nc(/C=C/C(=O)O)cs1 | n | n | n | n | n | n | x | x
COc1ccc(N=Cc2ccc[nH]2)cc1 | 22 | n | n | n | n | x | n | n
Cc1nn2c(-c3ccc(S(=O)(=O)N4CCN(CCO)CC4)o3)nnc2c2ccccc12 | 16 | n | n | n | n | n | n | n
CC(C)(C)C1CCc2onc(C(=O)NCc3ccc(F)cc3)c2C1 (centres undefined) | 17 | n | n | n | n | x | n | n
FC(F)Sc1nc2ccccc2[nH]1 | 40 | n | n | n | n | n | n | n
COCC(=O)Nc1ccc2c(c1)OC[C@H](C)N(C(=O)NC(C)C)C[C@H](C)[C@@H](OC)CN(C)C2=O | x | x | x | x | x | n | x | x
Cc1ccc(CSc2nnc(C)c(=O)n2N)cc1 | n | n | n | n | n | n | x | x
COc1ccc(NS(=O)(=O)c2ccc(SC)cc2)c(OC)c1 | 17 | 23 | n | n | n | x | n | n
C=CCn1c(=O)c2c(nc3n2CCCN3Cc2ccccc2)n(C)c1=O | 15 | 25 | n | n | n | n | n | n

Screens as filed in PubChem BioAssay.
